This is a sample that favours compounds with a hit; in the whole collection about 1.8% have one here.
NR1D1 modulator: modulates human Rev-erb alpha binding to DNA. Rev-erbα–FITC-DNA binding, fluorescence polarization, 90 min. activity, % at 10 µM. 370,000 tested, 0.79% active. AID 1259318;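 active = activity above about 14%, limit read from the data; passing the limit was not always enough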;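 also: 0% = DMSO wells with 35 nM protein and 100% = DMSO wells with 750 nM protein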
Target sequence (P20393 whole entry, looked up): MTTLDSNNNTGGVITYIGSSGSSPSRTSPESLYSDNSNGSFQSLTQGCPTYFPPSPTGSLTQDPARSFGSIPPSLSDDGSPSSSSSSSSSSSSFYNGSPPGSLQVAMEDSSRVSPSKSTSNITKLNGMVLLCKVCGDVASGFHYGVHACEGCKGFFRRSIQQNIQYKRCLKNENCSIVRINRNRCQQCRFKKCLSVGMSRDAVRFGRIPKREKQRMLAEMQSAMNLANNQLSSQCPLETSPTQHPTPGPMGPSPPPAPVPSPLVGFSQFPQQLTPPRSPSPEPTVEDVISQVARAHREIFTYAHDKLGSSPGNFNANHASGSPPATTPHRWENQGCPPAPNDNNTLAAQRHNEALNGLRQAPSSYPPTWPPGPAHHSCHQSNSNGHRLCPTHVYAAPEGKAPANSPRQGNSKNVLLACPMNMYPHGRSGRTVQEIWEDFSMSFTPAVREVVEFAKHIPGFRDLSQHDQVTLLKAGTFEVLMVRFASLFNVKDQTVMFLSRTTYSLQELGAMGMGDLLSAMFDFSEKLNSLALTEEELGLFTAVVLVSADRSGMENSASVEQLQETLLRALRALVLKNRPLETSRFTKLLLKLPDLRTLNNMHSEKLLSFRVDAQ
PG9 Ab binder: binds the HIV-1 gp120 antibody PG9; TR-FRET gp120-PG9 antibody binding; inhibition, % at 6.7 µM; 360,000 tested, 0.43% active; AID 624416; in the data active = inhibition above about 8.5%
Tb MetRS inh: Trypanosoma brucei MetRS inhibition; purified T. brucei MetRS, ATP depletion, Kinase-Glo luminescence; 360,000 tested, 0.4% active; inhibition, % at 11.9 µM;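 active = inhibition above a per-plate cutoff of the control wells' mean inhibition plus 3 SD, cut at about 5.5% in these data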;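 also: 0% = DMSO wells median and 100% = median of wells with control inhibitor compound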
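System: purified T. brucei MetRS enzyme / Detection: Kinase-Glo luciferase luminescence reporting remaining unconsumed ATP / Medium: HEPES buffer with MgCl2, KCl, DTT, spermine, BSA, pyrophosphatase / Replication: singlicate, one well per compound / Evaluation: percent inhibition relative to median high and low control wells / Schedule: 2 h aminoacylation at 25 °C after 15 min preincubation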
Rin1 Abl inh: blocks binding of human Rin1 to Abl; P00519+Q13671; TR-FRET Rin1/Abl binding, biochemical; inhibition, % at 7.35 µM; 360,000 tested, 0.4% active; AID 588664; in the data active = inhibition above about 5%, passing the limit was not always enough
NR1D1 mod conf: confirmation of modulators of human Rev-erb alpha DNA binding; shares compounds with NR1D1 modulator; Rev-erb alpha FITC-DNA binding, fluorescence polarization, 90 min; activation, % at 25 µM; 3,000 tested, 61% active; AID 1259319;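 active = activation at or above a set limit, or at least 3 SD above the negative control mean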;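 also: 0% = 35 nM protein with DMSO and 100% = 750 nM protein high control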
RORg counter: affects RORgamma DNA binding in a Rev-erb alpha counter-screen; shares compounds with NR1D1 modulator; purified RORgamma protein-FITC-DNA binding, fluorescence polarization; IC50, µM; 910 tested, 8% active;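 active = Compounds whose fitted half-maximal concentration for disrupting protein-DNA binding is below 10 micromolar; the record names Rev-erb in its text, so the target is in doubt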
Starred values were filed as active, the others as inactive; i = inactive; / = no result given.

SMILES	NR1D1 modulator	PG9 Ab binder	Tb MetRS inh	Rin1 Abl inh	NR1D1 mod conf	others
N#Cc1nn(-c2c(Cl)cc(C(F)(F)F)cc2Cl)c(N)c1S(=O)C(F)(F)F (stereo unspecified)	0	/	/	/	/
O=C(O)CCCO	-11	/	/	/	/
O=C(O)c1cccc(N=Nc2c(O)[nH]c(=O)[nH]c2=O)c1	-4	-2	-1	-1	/
COc1cc2c(cc1OC)-c1c3c(cc4c1[C@@H](C2)N(C)CC4)OCO3	15*	-8	0	-1	-3
C=CCN1C(=O)/C(=C/c2ccc(N3CCOCC3)o2)C(=O)NC1=S	9	-4	1	-13	/
CCN(CC)c1ccc(/C=C2\C(=O)NC(=S)N(c3ccc(OC)cc3OC)C2=O)o1	/	/	-1	-19	/
CCN(CC)c1ccc(/C=C2\C(=O)NC(=S)N(C)C2=O)o1	57*	-10	0	-20	62*	RORg counter=>40
CCCCn1c(=O)c(C(=O)Nc2ccccc2C)c(O)c2ccccc21	/	/	0	-4	/
CCOC(=O)c1c(C)n(Cc2ccccc2)c2ccc(OCC(O)CNC(C)(C)C)cc12 (stereo unspecified)	-2	-3	-1	1	/
C1=C(c2c[nH]c3ccccc23)CCN(Cc2ccccc2)C1	1	-1	0	-1	/
CN1C(=O)C(=Cc2ccc(N3CCCCC3)o2)C(=O)N(C)C1=S	40*	-4	-1	-20	47*	RORg counter=>40
Cc1cc(C)cc(N2C(=O)/C(=C\c3ccc(N4CCN(C)CC4)o3)C(=O)NC2=S)c1	17*	-6	0	-4	11
Cc1c(N=Nc2c(O)[nH]c(=S)[nH]c2=O)c(=O)n(-c2ccccc2)n1C	1	-9	1	-7	/
Nc1c2c(nc3ccccc13)CCN(Cc1ccccc1)C2	32*	-1	1	-21	34*	RORg counter=>40
OC1CN2CCCC(O)C2C1O (stereo unspecified)	0	-3	/	/	/
CC(C)CC(C)N (stereo unspecified)	19*	-1	0	5	-3
CC(C)CCn1c(=O)c(C(=O)Nc2ccccc2S(N)(=O)=O)c(O)c2ccccc21	29*	8	0	0	21*
CCN(CC)c1ccc(C=C2C(=O)N(C)C(=S)N(C)C2=O)o1	35*	-3	-1	-7	15
CCCCCn1c(=O)c(C(=O)Nc2ccccc2Cl)c(O)c2ccccc21	76*	-1	0	0	33*	RORg counter=i
CCOc1ccc2nc(N=Nc3c(O)[nH]c(=O)[nH]c3=O)sc2c1	25*	-7	0	-5	16
CCOc1ccc2nc(N=Nc3c(O)[nH]c(=S)[nH]c3=O)sc2c1	25*	-5	-1	-2	36*	RORg counter=i
